This is a sample that favours compounds with a hit; in the whole collection about 2.8% have one here.
NPY-Y1 antag – NPY-Y1 (human) receptor antagonism; P25929; HEK293-CNG Y1 cells, membrane potential fluorescence; NPY at EC95, then isoproterenol; inhibition, % at 3.6 µM; 1% of 200,000 active; AID 1040;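 active = inhibition above the campaign mean inhibition of all tested compounds plus 3 SD, cut at about 20% in these data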;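 note: 0% = DMSO wells given NPY plus isoproterenol and 100% = isoproterenol alone without NPY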
Target sequence (P25929 whole entry, looked up): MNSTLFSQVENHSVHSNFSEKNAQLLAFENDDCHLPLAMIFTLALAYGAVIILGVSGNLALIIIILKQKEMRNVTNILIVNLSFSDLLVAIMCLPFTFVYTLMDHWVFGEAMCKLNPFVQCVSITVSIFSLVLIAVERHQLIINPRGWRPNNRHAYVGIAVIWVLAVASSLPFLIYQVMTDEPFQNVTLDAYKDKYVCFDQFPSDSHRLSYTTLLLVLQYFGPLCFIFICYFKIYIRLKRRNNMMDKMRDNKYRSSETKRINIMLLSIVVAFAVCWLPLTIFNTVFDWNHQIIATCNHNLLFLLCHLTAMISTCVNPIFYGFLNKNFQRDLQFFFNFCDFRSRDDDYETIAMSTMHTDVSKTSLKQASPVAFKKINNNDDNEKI
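Material: HEK293 Y1/CNG channel cell line | Also added: NPY (25 nM), isoproterenol (1 µM), Ro 20-1724 (25 µM) | Compound: One concentration, 3.6 µM, in 0.4% DMSO | Schedule: 3 h dye uptake, 1 h room-temperature compound, 45 min post-isoproterenol | Signal: Membrane-potential fluorescent dye readout | Read-out: % inhibition of NPY effect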
NPY1 pot ag – potentiators or agonists of human neuropeptide Y receptor Y1; activation, % at 3.6 µM; NPY-Y1 expressing cells, potentiator/agonist activation; P25929; 0.37% of 220,000 active; in the data active = activation above about 33%, passing the limit was not always enough;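 note: cells stimulated with NPY at EC10 then isoproterenol at EC100; 0% = low agonist plus stimulus and 100% = saturating agonist plus stimulus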
NPY2 pot ag – potentiators or agonists of human neuropeptide Y receptor Y2. cells expressing NPY-Y2, potentiator/agonist read-out. 0.45% of 220,000 active. activation, % at 3.6 µM. P49146; in the data active = activation above about 27%;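 note: cells stimulated with NPY near EC25 plus isoproterenol at EC100; 0% = vehicle plus submaximal agonist and 100% = vehicle plus saturating agonist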
Measles CPE – protection of cells from measles virus. protection (pct of control), % at 4 µM. Measles virus-infected cells, CPE protection, absorbance. 1.5% of 140,000 active; in the data active = protection mostly above about 24%, no sharp cut-off; inactive = mostly below about 26%
NPY-Y2 antag – NPY-Y2 (human) receptor antagonism. NPY-Y2 expressing cells, antagonist mode. inhibition, % at 2.7 µM. 0.99% of 140,000 active; in the data active = inhibition above about 17%;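 note: 0% = vehicle with agonist challenge and 100% = reference antagonist with challenge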
Mdm2 ligase inh – inhibitors of human Mdm2 E3 ubiquitin ligase; cell-based MDM2 ubiquitination luciferase reporter, 2 h; 0 = plate control, 100 = twice control, blank-subtracted; signal enhancement, % at 5 µM; 0.11% of 210,000 active; AID 1230;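 active = signal enhancement of 30% or more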;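 note: luminescence tracks abundance of the self-degrading MDM2-luciferase fusion protein; higher signal means inhibition of MDM2 E3 ligase activity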
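System: stable MDM2–luciferase fusion reporter cells / Input: 2000 cells seeded into each well / Schedule: 4 h settle plus 2 h compound, 37 °C / Compound: single-point 5 µM / Buffer or medium: cells held in DMEM / Benchmarks: control and blank well means / Evaluation: percent signal gain over controls, blank-subtracted / Measured by: luciferase luminescence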
Active calls of the source: *; nt = not tested or not shown.

SMILES	NPY-Y1 antag	NPY1 pot ag	NPY2 pot ag	Measles CPE	NPY-Y2 antag	Mdm2 ligase inh
CCOC(=O)C(C(=O)OCC)c1cc(Br)c2noc3c2c1C(=O)c1ccccc1-3	1.1	-16.8	-5.5	-0.1	2.0	0.2
COc1ccccc1N1CCN(Cc2ccsc2)CC1	1.4	8.1	13.5	18.8	4.5	-29.1
COc1ccccc1OCCN1CSC(=S)N(C)C1	-3.9	7.3	8.3	34.5*	2.8	-9.4
N#C/C(=N\Nc1cccc([N+](=O)[O-])c1)C(=O)c1ccc(Br)cc1	5.4	-3.1	12.2	nt	nt	-16.7
CCN(CC)C(=O)C(C)N(C#N)c1nc(C)cc(C)n1 (stereo unspecified)	-11.6	114.1*	104.8*	15.8	-0.4	-24.5
OCCCc1nc2n(n1)C(c1cccs1)C=C(c1ccccc1)N2 (stereo unspecified)	2.0	15.6	-4.1	63.8*	2.5	-14.1
COC(=O)C1(Cc2ccc(O)cc2)OC(=O)C(O)=C1c1ccc(O)cc1 (stereo unspecified)	nt	nt	nt	nt	nt	-31.1
CC(C)c1nnc(NC(=O)CCC(=O)Nc2ccccc2)s1	nt	8.8	-14.8	nt	nt	-5.8
Nc1c(Cl)ncnc1N/N=C/c1ccc2ccccc2n1	10.2	-2.7	11.3	11.8	-0.3	41.2*
C(=C\c1ccccc1)/CSc1nnc(-c2cnccn2)n1Cc1ccco1	16.7	-16.6	-16.3	19.4	21.5*	-15.5
COc1cc(C(=O)NC2=C(C#N)CCC2)cc(OC)c1OC	-0.6	4.5	1.1	nt	nt	-8.4
CC(C)Cn1c(=O)c2c(nc3n2CCCN3CCc2ccccc2)n(C)c1=O	-2.3	-9.4	-2.2	1.1	3.9	-6.5
N#Cc1nc(COc2ccc(Cl)cc2)oc1N1CCN(Cc2ccccc2)CC1	33.5*	-49.1	-37.4	21.2	32.1*	-3.0
CCOC(=O)C1=C(C)NC(=O)C(C(N)=O)C1c1ccccc1 (stereo unspecified)	-9.4	-4.3	7.6	6.9	-0.7	-23.2
CC(C(=O)Nc1ccccc1-c1ccccc1)N(C)Cc1nc2ccccc2c(=O)[nH]1 (stereo unspecified)	-3.9	-11.6	9.6	nt	nt	-20.1
CC(C)CNC(=O)c1cccc(NC(=O)CCc2ccccc2)c1	6.8	9.6	8.4	nt	nt	-10.5
CCCCN(CCCC)CC(O)CN(c1cc([N+](=O)[O-])ccc1OC)S(=O)(=O)c1ccccc1 (stereo unspecified)	23.1*	-28.2	-4.4	20.2	19.7*	-7.2
Cc1ccc(C(=O)NN2C(=O)/C(=C/c3cccn3C)SC2=S)cc1	13.2	-36.2	-8.1	2.7	8.2	30.4*
CCSc1nnc(-c2ccc(Cl)cc2Cl)o1	4.7	-23.3	-35.8	2.9	1.4	-5.9
COc1ccc2c(c1)Cc1sc(NC(C)=O)nc1-2	3.4	-12.9	4.1	37.6*	0.7	-3.5
CC(C)c1nc2sc(C(=O)O)c(N)c2c2c1CCCC2	nt	27.1	-1.6	nt	nt	5.5
COc1ccc(CCNS(=O)(=O)c2ccc3c(c2)CC(C)N3C(C)=O)cc1OC (stereo unspecified)	1.0	-10.2	8.0	37.5*	3.0	-6.9
Oc1[nH]c2ccccc2c1N=NC(=S)N1CCOCC1	nt	1.0	10.5	nt	nt	31.3*
COC(=O)CCCC(=O)Nc1c(F)c(F)c(F)c(F)c1F	0.6	-2.2	-2.1	7.0	1.5	-14.9
Cc1ccc2c(c1)c1c(n2CC(O)CNC(C)(C)C)CCCC1 (stereo unspecified)	-9.0	26.8	41.4*	9.5	1.5	-7.3
SMILES	NPY-Y1 antag	NPY1 pot ag	NPY2 pot ag	Measles CPE	NPY-Y2 antag	Mdm2 ligase inh
CN1CCN(c2ccccc2NC(=O)Cc2ccc(Cl)cc2)CC1	22.7*	-7.2	-13.4	5.7	24.0*	-9.9
COc1ccc(-c2csc3nc(-c4ccccc4OC)oc(=O)c23)cc1	-5.7	-5.9	1.5	nt	nt	-1.1
c1ccc(Cn2c(CNc3nc4ccccc4n3CCN3CCCCC3)nc3ccccc32)cc1	17.5	-28.9	-6.0	8.4	26.8*	-7.4
Cc1cc(N2CCN(C(=O)c3ccco3)CC2)n2ncc(-c3ccccc3)c2n1	-2.4	1.2	-3.6	39.3*	0.4	-13.3
COc1cccc2c(=O)n(CC(=O)Nc3ccccc3)ccc12	3.4	13.5	-5.9	90.2*	3.8	-4.7
COc1ccc(/C=C/C(=O)c2ccccc2)cc1Cn1nnc2ccccc21	6.7	-11.0	3.1	15.3	3.6	18.6
Cn1c(=N)n(CC(O)c2cccc3ccccc23)c2ccccc21 (stereo unspecified)	33.8*	-69.5	-7.0	31.0	24.4*	-11.2
CC(=O)C1=C(O)C(=O)N(Cc2ccco2)C1c1ccccc1 (stereo unspecified)	-5.5	11.1	8.9	33.5*	2.5	1.7
CCCN(CCC)c1ncnc2c1cnn2-c1ccc(OC)cc1	6.5	-24.3	-15.9	91.5*	1.3	-37.5
N#Cc1nc(COc2ccc(Br)cc2)oc1N1CCCCCC1	11.0	-19.0	-19.2	11.4	16.9	0.3
CCC(=O)N(Cc1c(C)nn(-c2ccccc2)c1Cl)c1ccc(Cl)cc1	28.6*	-13.7	-11.1	11.0	18.9*	-9.8
COc1ccc(N2CCN(C(=O)C(=O)c3c(C)n(C)c4ccccc34)CC2)cc1	0.2	11.5	2.3	nt	nt	-3.3
C#CCONC(=O)c1cc(OCC(F)(F)F)ccc1OCC(F)(F)F	1.8	17.1	-4.0	1.4	-0.9	-20.6
CCN(CC)C(=O)CC(c1ccc(N(C)C)cc1)c1c(O)cc(OC)cc1OC (stereo unspecified)	nt	nt	nt	nt	nt	-5.9
Cc1ccc(C)c(N2CCN(c3nc4ccccc4c(=O)n3Cc3ccccc3)CC2)c1	30.1*	-30.8	-5.6	17.8	28.1*	-12.0
O=C(CSc1nc2ccccc2n1-c1ccccc1)Nc1ncc(Cl)cc1Cl	3.8	-17.1	-16.9	52.5*	5.2	-7.7
NC(=O)Cn1c(-c2nonc2N)nc2ccccc21	-2.9	5.1	-15.0	nt	nt	-6.1
CCSc1nnc(NC(=O)C(NC(=O)c2ccc(Cl)cc2)C(C)C)s1 (stereo unspecified)	10.5	8.1	11.3	17.7	12.2	11.2
O=C(C1CCN(Cc2ccc(F)cc2)CC1)N(CCc1ccccc1)Cc1ccccc1	21.3*	-29.0	-9.3	4.1	23.6*	-11.1
COc1ccc([N+](=O)[O-])cc1N(CC(=O)NCCSc1ccc(C)cc1)S(C)(=O)=O	-3.6	13.2	2.4	nt	nt	-10.1
COc1ccc(N2CCN(C(=O)c3ccc(NS(=O)(=O)c4ccc(F)c(F)c4)cc3)CC2)cc1	1.7	-15.3	6.9	20.1	-4.1	-4.4
Nc1c(Cl)ncnc1N/N=C/c1ccccn1	7.5	3.5	13.6	7.5	4.1	18.9
O=C(CN1CCN(c2ccccc2)CC1)Nc1ccccc1C(F)(F)F	1.6	-5.6	-2.2	31.7*	5.9	-11.8
Cc1ccc(Cn2c(-c3nonc3N)nc3ccccc32)cc1	23.4*	-41.2	-8.1	-0.4	20.8*	-11.3
CC1(C)NC(=O)N(CCCCOc2ccc(Br)cc2Cl)C1=O	10.9	3.2	18.2	7.6	2.8	-5.8
